About 1,200 (0.32%) of roughly 370,000 compounds were called active. This is one part of a sample in which actives are shown more often than they occur.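 The calls were made as follows: active = inhibition above the mean of all tested compounds plus 3 SD, set per campaign (cut at about 25% in these data); inactive = the rest.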

Tyrosyl-DNA phosphodiesterase 2 (Homo sapiens), sequence (O95551 whole entry, looked up): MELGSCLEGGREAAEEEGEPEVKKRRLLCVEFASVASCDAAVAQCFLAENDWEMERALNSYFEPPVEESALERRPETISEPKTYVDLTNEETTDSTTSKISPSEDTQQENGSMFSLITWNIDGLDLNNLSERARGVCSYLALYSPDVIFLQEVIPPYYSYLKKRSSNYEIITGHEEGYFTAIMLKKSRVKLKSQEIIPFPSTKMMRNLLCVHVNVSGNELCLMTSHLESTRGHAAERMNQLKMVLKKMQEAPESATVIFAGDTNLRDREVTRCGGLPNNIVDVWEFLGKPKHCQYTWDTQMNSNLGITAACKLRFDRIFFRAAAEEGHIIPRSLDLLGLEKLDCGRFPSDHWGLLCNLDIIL

The assay has as its target Tyrosyl-DNA phosphodiesterase 2 (Homo sapiens) (UniProt O95551). In words: human TDP2 enzyme inhibitors, primary screen, biochemical, epi absorbance, recombinant enzyme (AID 720702).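 Also: 0% = DMSO with enzyme and 100% = buffer with substrate but no TDP2.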 The settings on record: recombinant TDP2, T5PNP hydrolysis, p-nitrophenol absorbance 415 nm; at 12.8 µM; hits give high values. The method in brief: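 Evaluation: % inhibition relative to enzyme-containing and enzyme-free wells. Material: recombinant human TDP2. Benchmarks: enzyme-free and DMSO wells. Timing: enzyme reaction with compound for 2 h at 37 °C. Compound dosing: 12.8 µM only. Measured by: p-Nitrophenol epi absorbance. Reagent: T5PNP substrate at 5 mM, a TopII-DNA adduct mimic. Replication: single well per compound.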
Turning to `CCN(CC)CCCN=C(N)N`, the inhibition (commonly the relative decrease from the control value, in per cent) was 1.59% (inactive). For `COc1ccccc1CN1CCN(C(c2ccccc2)c2ccccc2)CC1` the value was 25.9% (active); for `O=C(N[C@H](C(=O)N1CCC[C@H]1C(=O)NCCc1ccccc1Cl)c1ccccc1)c1ccccc1`, 3.26% (inactive). Next, `C=CCN(C)CC#Cc1ccccc1`: -6.66% (inactive); `Cc1nn(-c2ccccc2)c2c1C(c1ccc(F)cc1)C(C#N)=C(N)O2` (centres undefined): 78.5% (active). Take `c1ccc(Cc2cc[n+](Cc3ccccc3)cc2)cc1`: the inhibition was 6.8% (inactive). `COc1ccc2c(c1)c(=Cc1ccc(N(C)C)cc1)c1cc(-c3ccccc3)[n+](C)n12`: the inhibition is 28.4% (active). In the case of `CCOC(=O)c1nc(N)sc1C(=O)OCC`, the inhibition was -14.1% (inactive). In the case of `Oc1c(C=Nc2cccc3nsnc23)ccc2ccccc12`, the inhibition was 59.5% (active).

As to `COc1cccc(Cn2cc(COC(=O)Nc3ccc(F)cc3)nn2)c1`, the inhibition was 4.69% (inactive). As to `CCOc1ccc(C(c2c(C)[nH][nH]c2=O)c2c(C)[nH][nH]c2=O)cc1OCC`, the inhibition was 25.3% (active). On to `CCCCC(=O)N[C@@H]1CC[C@@]23CCCN2C(=O)CCC[C@H]3[C@H]1C`, for which the inhibition is -3.42% (inactive). Take `COc1ccc(-c2csc(Nc3ccc(O)cc3)n2)cc1`: the inhibition is 26.4% (active). On to `CCc1ccc(NC2Nc3cc(C)nn3S2)cc1` (centres undefined), for which the inhibition is -7.9% (inactive). In the case of `CC1(OC(=O)C2CCCC2)C(=O)C=C2C=C(c3ccc(C#N)cc3)OC=C2C1=O` (centres undefined), the inhibition was 0.49% (inactive). For `COc1ccc2c(c1)C(C)=CC(C)(C)N2C(=O)Nc1ccccc1` the value was 41.9% (active). Turning to `Brc1ccc(COCCc2cn(Cc3ccccc3)c3ccccc23)cc1`, the inhibition was -2.78% (inactive). In the case of `Cc1ccc(NC(=O)Cc2nnc(SCC(=O)Nc3nncs3)n2C)cc1`, the inhibition is 9.72% (inactive). Next, `CCSC(C)CC1C/C(=N/O)c2c(C)noc2C1` (centres undefined): 4.33% (inactive); `Cc1nc(CNc2ncnc3ccc(-c4ccc5c(c4)OCO5)cc23)cs1`: 0.28% (inactive). In the case of `CC1CCCC(NC(=O)c2cc(-c3ccncc3)nc3ccccc23)C1C` (centres undefined), the inhibition was 68.1% (active). For the molecule `Cc1ccccc1Cn1c2ccccc2c2cnn(CC(=O)NCc3ccco3)c(=O)c21`, the inhibition is 24.5% (active). On to `O=S(=O)(Nc1ccc(O)c2ccccc12)c1ccc(OC(F)(F)F)cc1`, for which the inhibition is 46.3% (active). `CN(C)c1ccc(N/C=C/C(=O)C(F)(F)F)cc1`: the inhibition is 40.7% (active). `Cc1cc(C)n2ncc(C(=O)Nc3ccc4c(c3)OCCO4)c2n1`: the inhibition was -3.81% (inactive). For `O=C(NN1C(=O)C2C3C=CC(O3)C2C1=O)c1ccccc1` (centres undefined) the value was -12.4% (inactive). For the molecule `CC(C)N1C(=O)C2C(C(=O)NC3CCCCC3)C3C=CC2(O3)C1C(=O)NC1CCCC1` (centres undefined), the inhibition was 3.15% (inactive). As for `Cc1c(C)c(C)c(S(=O)(=O)N2CCC3(CC2)OCCO3)c(C)c1C`, the inhibition is 5.93% (inactive). For the molecule `COc1cc(CCC(=O)OCC(=O)Nc2cccc(S(N)(=O)=O)c2)cc(OC)c1OC`, the inhibition was -0.17% (inactive). In the case of `N#C/C(C(=S)Nc1ccccc1)=C1/NN=C(N2CCOCC2)N1c1ccccc1`, the inhibition was 10.7% (inactive). Consider `O=C1C2C3C=CC(C4CC34)C2C(=O)N1/N=C/c1ccc(-c2ccccc2[N+](=O)[O-])o1` (centres undefined), for which the inhibition was 11.7% (inactive). Next, `CCOc1ccc(C(C)NC(=O)CN2C(=O)NC3(CCCCC3)C2=O)cc1OCC` (centres undefined): -6.82% (inactive); `O=C1CC(c2ccc3c(c2)OCO3)N=C2N(CC3CC3)C/C(=C/c3ccccc3)N12` (centres undefined): 7.53% (inactive); `CCOC(=O)c1ccc(NC(=O)C2CC(=O)Nc3nc4ccccc4n32)cc1` (centres undefined): -14.1% (inactive).

On to `CSc1nnc(-c2ccncc2)n1CCCN1CCCC1=O`, for which the inhibition was 3.44% (inactive). Next, `O=C1C(Cl)=C(Oc2ccccc2)C(=O)c2ccccc21`: 3.22% (inactive); `O=C(NC1CCCCC1)N1CCc2[nH]c3ccccc3c2C1`: 56.5% (active). Next, `COc1ccc(N(CC(=O)Nc2cc(OC)cc(OC)c2)S(=O)(=O)c2c(C)n[nH]c2C)cc1`: 10.8% (inactive); `O=S(=O)(c1ccc2c(c1)OCCCO2)N1CCN(S(=O)(=O)c2c(F)cccc2F)CC1`: -13.6% (inactive). Regarding `O=C(OCC(=O)N1CCOCC1)c1ccc(N2CCOCC2)c([N+](=O)[O-])c1`, the inhibition was -4.23% (inactive).

For the molecule `COc1ccc([N+](=O)[O-])cc1C1NN=C(c2cccc3ccccc23)S1` (centres undefined), the inhibition was 3.04% (inactive). Consider `O=C(NCc1ccccc1)[C@H]1CCCN1C(=O)[C@@H]1CCCN1C(=O)c1ccc(Cl)cc1Cl`, for which the inhibition is -1.81% (inactive). Regarding `O=C(NCCCc1ccccc1)[C@H](Cc1ccccc1)NC1(C(=O)NCCc2c[nH]c3ccccc23)CCC1`, the inhibition is 2.05% (inactive). Turning to `COc1cccc(NC(=O)[C@H](Cc2c[nH]c3ccccc23)NC(=O)[C@@H]2Cc3ccccc3CN2)c1`, the inhibition was -6.32% (inactive). On to `CC1(C)OC(=O)C(=CSc2ccc(C(C)(C)C)cc2)C(=O)O1`, for which the inhibition is -0.61% (inactive). In the case of `CCc1ccc(OCC(=O)OC(C)C(=O)NC2CC2)cc1` (centres undefined), the inhibition is -6.8% (inactive).

For `C[C@H](C(=O)N(C)c1ccccc1)[C@@H](O)c1ccc2ccccc2c1`, the inhibition is 6.57% (inactive). As for `COC(=O)c1ccc(C2C(Oc3ccccc3C)C(=O)N2CCc2ccc(OC)c(OC)c2)cc1` (centres undefined), the inhibition was -12.5% (inactive).

`CCOC(=O)c1c(C)oc(C)c(C(=O)OCC)c1=O`: the inhibition is -25% (inactive). For `COCCn1nnnc1C(c1cc2ccc(OC)cc2[nH]c1=O)N1CCc2ccccc2C1` (centres undefined) the value was 41.1% (active); for `Nc1nc2n(n1)C(c1ccco1)CC(c1ccc(Cl)c(Cl)c1)N2` (centres undefined), -12.1% (inactive). For `CS(=O)(=O)N1CCCC(C(=O)N2CCOCC2)C1` (centres undefined) the value was 7.83% (inactive); for `COc1ccc(-c2[nH][nH]c(=O)c2NC(=O)c2ccc([N+](=O)[O-])cc2)cc1`, 19.5% (inactive).

Take `N[C@@H](Cc1ccccc1)C(=O)N1CCC[C@@H]1C(=O)N1CCC2CCN(S(=O)(=O)c3ccccc3)CC21` (some centres undefined): the inhibition is 2.14% (inactive).

For the origin of these results see PubChem BioAssay AID720702 (The Scripps Research Institute Molecular Screening Center, 2013).
